{"data": "Experimental data from different studies", "APC": "Adenomatous polyposis coli protein (APC, Homo sapiens, UniProt P25054)", "Ephx2": "Bifunctional epoxide hydrolase 2 (Ephx2, Mus musculus, UniProt P34914)", "EGFR C797S/L858R/T790M": "Epidermal growth factor receptor (EGFR, Homo sapiens, UniProt P00533, C797S/L858R/T790M)", "EGFR": "Epidermal growth factor receptor (EGFR, Homo sapiens, UniProt P00533)", "AMY1A": "Alpha-amylase 1A (AMY1A, Homo sapiens, UniProt P0DUB6)", "note": "Lines come from different studies, so protocols differ."}
{"SMILES": "CC(C)C[C@H](NC(=O)[C@H](Cc1ccc2ccccc2c1)NC(=O)[C@H](CCC(=O)O)NC(=O)C1N=CN=N1)C(=O)NC1CC1c1ccccc1 (stereo partly drawn)", "target": "APC", "test": "ligand displacement, FP", "IC50": "81300 nM"}
{"SMILES": "C=CC(=O)Nc1cc2c(Nc3ccc(OCc4ccccn4)c(Cl)c3)ncnc2cc1OCCN1CCOCC1", "target": "Epidermal growth factor receptor (EGFR, Homo sapiens, UniProt P00533, L858R/T790M)", "test": "enzyme activity, inhibitor", "IC50": "1.5 nM"}
{"SMILES": "CC(C)C[C@H](NC(=O)[C@H](Cc1ccc2ccccc2c1)NC(=O)[C@H](CCC(=O)O)NC(=O)c1ccncc1)C(=O)NC1CC1c1ccccc1 (stereo partly drawn)", "target": "APC", "test": "ligand displacement, FP", "IC50": "72400 nM"}
{"SMILES": "O=C(Nc1ccc(-c2ccnc3ccccc23)cc1)C1CCN(S(=O)(=O)c2ccccc2Cl)CC1", "target": "Ephx2", "test": "enzyme activity, inhibitor, fluorescence", "IC50": "28.6 nM"}
{"SMILES": "CC(C)C[C@H](NC(=O)[C@H](Cc1ccc2ccccc2c1)NC(=O)[C@H](CCC(=O)O)NC(=O)C1CCCCC1)C(=O)NC1CC1c1ccccc1 (stereo partly drawn)", "target": "APC", "test": "ligand displacement, FP", "IC50": "21900 nM"}
{"SMILES": "Cc1ncc(CN2CCN(Cc3ccccn3)CC2)c2cc(C(=O)c3ccc4c(c3)OCCO4)oc12", "target": "EGFR C797S/L858R/T790M", "test": "enzyme activity, inhibitor, ADP detection", "IC50": "29 nM"}
{"SMILES": "O=C(Nc1ccc(-c2cccc3cccnc23)cc1)C1CCN(S(=O)(=O)c2ccccc2Cl)CC1", "target": "Ephx2", "test": "enzyme activity, inhibitor, fluorescence", "IC50": "95.9 nM"}
{"SMILES": "CC(C)C[C@H](NC(=O)[C@H](Cc1ccc2ccccc2c1)NC(=O)[C@H](CCC(=O)O)NC(=O)c1cccc(F)c1)C(=O)NC1CC1c1ccccc1 (stereo partly drawn)", "target": "APC", "test": "ligand displacement, FP", "IC50": "29500 nM"}
{"SMILES": "Cc1ccc2c(-c3cc4c(CN5CCN(Cc6ccccn6)CC5)cnc(C)c4o3)cc(=O)oc2c1", "target": "EGFR", "test": "enzyme activity, inhibitor, ADP detection", "IC50": "8.38 nM"}
{"SMILES": "OC[C@H]1O[C@@H](Oc2cc3c4c(c2)[C@@H]([C@@H]2c5cc(O)cc6c5[C@@H](c5cc(O)cc(O)c5[C@H]2c2ccc(O)cc2)[C@H](c2ccc(O)cc2)O6)[C@H](c2ccc(O)cc2)c2c(O)cc(O)cc2[C@H]4[C@H](c2ccc(O)cc2)O3)[C@H](O)[C@@H](O)[C@@H]1O", "target": "AMY1A", "test": "enzyme activity, inhibitor", "IC50": "> 100000 nM"}
{"SMILES": "COc1cc(C(=O)N[C@@H](CCC(=O)O)C(=O)N[C@@H](Cc2ccc3ccccc3c2)C(=O)N[C@@H](CC(C)C)C(=O)NC2CC2c2ccccc2)ccn1 (stereo partly drawn)", "target": "APC", "test": "ligand displacement, FP", "IC50": "38900 nM"}
{"SMILES": "Cc1c(Cc2ccccc2)c(=O)oc2c(C)c(OCC(=O)NN=Cc3ccco3)ccc12", "target": "EGFR", "test": "enzyme activity, inhibitor, ATP luminescence", "IC50": "559 nM"}
{"SMILES": "O=C(Nc1ccc(-c2ccc3ncccc3c2)cc1)C1CCN(S(=O)(=O)c2ccccc2Cl)CC1", "target": "Ephx2", "test": "enzyme activity, inhibitor, fluorescence", "IC50": "87.7 nM"}
{"SMILES": "Oc1ccc([C@@H]2c3c(O)cc(O)cc3[C@@H]3c4c(cc(O)c5c4[C@@H]2[C@H](c2ccc(O)cc2)[C@H]5c2cc(O)cc4c2[C@@H](c2cc(O)cc(O)c2)[C@H](c2ccc(O)cc2)O4)O[C@H]3c2ccc(O)cc2)cc1", "target": "AMY1A", "test": "enzyme activity, inhibitor", "IC50": "5300 nM"}
{"SMILES": "Cc1ncc(CN2CCc3ccccc3C2)c2cc(C(=O)c3ccc4c(c3)OCCO4)oc12", "target": "EGFR C797S/L858R/T790M", "test": "enzyme activity, inhibitor, ADP detection", "IC50": "42.7 nM"}
